From article PMC11482939 (bioRxiv, 2025) come the findings set out here.

For assay [1], the system named is UM cell lines (MP41, MP38, MP46). In words: Concentration-response cell viability, UM cell lines overall. The settings on record: 72 h. It counts as cell-based, human.
A further assay relates to WS1 fibroblast cell line. Briefly: Viability assay on non-cancerous fibroblasts. The settings on record: for IC50: Fibroblast, read-out: fibroblast IC50; for fold higher IC50 / lower toxicity for non-cancerous cells than for UM cells: WS1 fibroblast IC50 vs UM IC50. The format is cell-based. In a few lines:
(§1)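 Cells treated 72 h with a 10-point 1:3 dilution series from nominal 10 μM top (one compound started at 300 nM), n = 4. Viability read by CellTiter-Glo ATP luminescence and normalized to 0.1% DMSO controls. IC50 and % viability derived by four-parameter log(inhibitor) vs. response fit with variable slope.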

The test system of assay [2] is MP41 metastatic UM xenograft. Briefly: Metastatic UM xenograft mouse model. The format is in vivo, NSG mice. The settings on record: for survival in comparison with the vehicle group: log-rank test, p > 0.10. The method in brief:
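Female NSG mice, 16 weeks old, given 1 × 10^5 FACS-sorted RFP-luciferase-transduced MP41 cells via tail vein; n = 10 per group, randomized. From day 7, test compound dosed at 2 mg/kg IP weekly. Weekly IVIS imaging 10 min after 150 mg/kg IP d-luciferin. Endpoint was >20% weight loss or health decline; organs imaged ex vivo; survival compared by log-rank.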

Assay [3] concerns MP41 cells extracted from mouse liver metastases. Briefly: Ex vivo resistance testing of UM cells from mouse liver metastases. It counts as cell-based, human. The note with it: relative to cells from vehicle group. The method in brief: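 Liver tissue from treated and vehicle mice minced and digested overnight at 4°C in D-MEM with 400 U/mL type IV collagenase and 0.5 μg/mL amphotericin B. Cells grown in UM medium, confirmed as MP41 by RFP fluorescence, then given 10-point 1:3 dilution series for 72 h. Viability read by CellTiter-Glo ATP luminescence relative to 0.1% DMSO.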

The subject of another assay is MP41 and MP38 cells. Briefly: HDAC3 / HDAC8 inhibitor concentration-response testing. It counts as cell-based, human. The note with it: alone or in combination. In a few lines: as §1
The next assay has as its system UM cells. Briefly: Synergy testing of romidepsin and quisinostat with other hit compounds. It counts as cell-based, human. The settings on record: plus EC20 of other candidate compound.
Assay [4] deals with UM cell lines, including UMM66 cells. Briefly: Romidepsin from two sources in UM cell lines including UMM66. The format is cell-based. The settings on record: Homo sapiens, read-out: IC50 in all UM cell lines including UMM66.
The mark [5] stands for this setting: Homo sapiens, read-out: UM IC50, UM cell lines, 72 h.
[6] abbreviates: read-out: UM IC50, UM cell lines.

Entries after “also recorded” stand apart in the source; their conditions may differ. Where two headings read alike, the source gives them in different places.

As to `CC[C@@]1(O)C(=O)OCc2c1cc1n(c2=O)Cc2cc3ccccc3nc2-1` [(S)-(+)-Camptothecin], the half-maximal inhibitory concentration (IC50) (in general, the midpoint of a concentration-inhibition curve) in assay [1] (Homo sapiens, read-out: UM IC50) was about 0.334 µM.
On to `COc1ccc(-c2nc(N3CCOCC3)c3sc(CN(C)c4ncc(C(=O)NO)cn4)cc3n2)cn1` [Fimepinostat], for which the 50% inhibitory concentration (IC50) in assay [1] (setting [5]) is about 0.011 µM. Besides, in the assay with WS1 fibroblast cell line, the IC50 was about 0.055 µM and the “fold higher IC50 / lower toxicity for non-cancerous cells than for UM cells” value is reported as 4- to 5 fold.
Regarding `Nc1ccn([C@@H]2O[C@H](CO)[C@@H](O)C2(F)F)c(=O)n1` [Gemcitabine], in assay [1] (setting [5]), the IC50 is about 0.493 µM.
Take `CCS(=O)(=O)Nc1ccc(Oc2ccc(F)cc2F)c(-c2cn(C)c(=O)c3[nH]ccc23)c1` [Mivebresib]: the IC50 was about 0.125 µM in assay [1] (setting [5]) and over 10 µM in the assay with WS1 fibroblast cell line. In assay [2] (femur, spinal cord), the “metastases detected in organs (ex vivo IVIS)” value is “prevented the development of detectable spinal cord and femur metastases”. Further, the “acquired drug resistance after long-term in vivo treatment” value (from here on “acquired drug resistance after long-term”) in assay [3] is “No significant resistance was detected”.
As to `COc1ccc(Cn2ccc3ccc(C(=O)NO)cc32)cc1` [PCI-34051], in the assay with MP41 and MP38 cells, the “potency of HDAC3 / HDAC8 inhibitor” value was “neither was potent”.
In the case of `Cc1[nH]c2ccccc2c1CCNCc1ccc(/C=C/C(=O)NO)cc1` [Panobinostat], the IC50 in assay [1] (setting [5]) was about 0.026 µM; in the assay on WS1 fibroblast cell line, about 0.124 µM. Besides, the “fold higher IC50 / lower toxicity for non-cancerous cells than for UM cells” value with WS1 fibroblast cell line is 4- to 5 fold.
Turning to `COc1cc([C@@H]2c3cc4c(cc3[C@H](O)[C@H]3COC(=O)[C@H]23)OCO4)cc(OC)c1OC` [Podofilox], in assay [1] (setting [5]), the half-inhibitory concentration (IC50) is about 0.00936 µM.
Take `Cn1cc(CNCC2CCN(c3ncc(C(=O)NO)cn3)CC2)c2ccccc21` [Quisinostat]: in assay [1] (setting [5]), the IC50 was about 0.014 µM. Further, in the assay on WS1 fibroblast cell line, the IC50 is about 0.118 µM and the “fold higher IC50 / lower toxicity for non-cancerous cells than for UM cells” value is recorded as “approximately 9 fold”. Moreover, the “synergy with the other 16 compounds” value with UM cells is “did not find significant synergy”. Moreover, the “survival in comparison with the vehicle group” value in assay [2] is given as “did not significantly improve survival rates”. For the same compound, the “acquired drug resistance after long-term” value in assay [3] is listed as “No significant resistance was detected”.
With `Nc1cc(F)ccc1NC(=O)/C=C/c1cnn(C/C=C/c2ccccc2)c1` [RGFP966], the “potency of HDAC3 / HDAC8 inhibitor” value in the assay on MP41 and MP38 cells is on record as “neither was potent”.
With `C/C=C1\NC(=O)[C@H]2CSSCC/C=C/[C@H](CC(=O)N[C@H](C(C)C)C(=O)N2)OC(=O)[C@H](C(C)C)NC1=O` [Romidepsin], the half-inhibitory concentration (IC50) is about 0.0035 µM in assay [1] (setting [5]) and 0.0024 to 0.0057 µM in assay [4]. Moreover, the “synergy with the other 16 compounds” value with UM cells was “did not find significant synergy”. Also, the “survival in comparison with the vehicle group” value in assay [2] is “did not significantly improve survival rates; also recorded: did not improve the survival rate”. Besides, in assay [3], the “acquired drug resistance after long-term” value was “No significant resistance was detected”.
For the compound `CC(C)C[C@H](NC(=O)[C@H](Cc1ccccc1)NC(=O)c1cnccn1)B(O)O` [Velcade], the results for the IC50 (in assay [1] (setting [5]); in assay [1] (setting [6]); with WS1 fibroblast cell line) were about 0.0076 µM, about 0.008 µM and about 0.057 µM, respectively.
Turning to Cucurbitacin B, the 50% inhibitory concentration (IC50) in assay [1] (setting [6]) is about 0.0379 µM.
